Assay results from ChEMBL document CHEMBL4138257, “Long-Lasting and Fast-Acting in Vivo Efficacious Antiplasmodial Azepanylcarbazole Amino Alcohol” (ACS Med Chem Lett, 2017).
In brackets after ≈: the same amount, converted by molar mass. Activity calls are given as the source filed them. No cut-off for these calls is given here.

Key:
[1] = Half life in rat at 0.5 mg/kg, po measured for 14 days; assay type: ADME, organism-based; conditions: in vivo
[2] = Volume of distribution at steady state in CD1 mouse at 0.2 mg/kg, iv measured for 14 days; assay type: ADME, organism-based; conditions: in vivo, read-out: Vdss
Method in brief: (§1)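 Single iv administration, mouse dose 0.2 mg·kg-1. CL reported in L/h/kg and as % liver blood flow; Vss in L/kg.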

[3] = Efflux ratio of apparent permeability from basolateral to apical side over apical to basolateral side in human Caco2 cells at 20 uM after 4 hrs in presence of human plasma by LC-MS analysis; assay type: ADME, cell-based; conditions: Caco-2
Method in brief: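 Caco-2 permeability was run with human plasma on both donor and acceptor sides to reduce non-specific binding. Apparent permeability (Papp, ×10^-6 cm/s) was corrected for the unbound concentration, and an efflux ratio was reported.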

[4] = Clearance in CD1 mouse at 0.2 mg/kg, iv measured for 14 days; assay type: ADME, organism-based; conditions: in vivo; method in brief: as §1
[5] = Oral bioavailability in dog at 0.5 mg/kg measured for 14 days; assay type: ADME, organism-based, Canis lupus familiaris; conditions: in vivo
[6] = Octanol-phosphate buffer partition co-efficient, log D of the compound at pH 7.4 after 1 hr by HPLC analysis; assay type: physicochemical
Plasmodium falciparum [7] = assay: Antiplasmodial activity against Plasmodium falciparum 3D7A infected in red blood cells assessed as log reduction in parasite viability at 10 times EC50 after 48 hrs by [3H]-hypoxanthine incorporation assay; assay type: functional
Method in brief: (§2)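 In vitro parasite reduction ratio (PRR) assay on P. falciparum 3D7A-infected erythrocytes exposed to drug at 10× or 3× EC50. Viability of treated parasites was measured by limiting serial dilution followed by monitoring of re-growth. Killing was expressed as log-unit reduction in viable parasites after 48 h.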

[8] = Ratio of drug uptake in human blood to plasma; assay type: ADME; conditions: blood and plasma
[9] = Protein binding in brain (unknown origin); assay type: ADME, tissue-based; conditions: read-out: PB
[10] = Clearance in dog at 0.2 mg/kg, iv measured for 14 days; assay type: ADME, organism-based, Canis lupus familiaris; conditions: in vivo; method in brief: as §1
[11] = Ratio of EC50 for Plasmodium falciparum D6 infected in human erythrocytes to EC50 for Plasmodium falciparum NF54 infected in human erythrocytes; assay type: functional
[12] = molecular target: Voltage-gated inwardly rectifying potassium channel KCNH2 (Homo sapiens, UniProt Q12809); assay: Inhibition of human ERG
[13] = Intrinsic clearance in dog microsomes assessed per mg protein; assay type: ADME, Canis lupus familiaris, Microsome
[14] = Ratio of drug uptake in mouse blood to plasma; assay type: ADME; conditions: blood and plasma
[15] = Oral bioavailability in CD1 mouse at 0.5 mg/kg measured for 14 days; assay type: ADME, organism-based; conditions: in vivo
Method in brief: (§3)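 Single po administration, mouse dose 0.5 mg·kg-1; plasma concentrations followed to obtain Cmax time and half-life. Bioavailability derived against single iv dosing.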

Plasmodium falciparum [16] = assay: Antiplasmodial activity against Plasmodium falciparum Dd2 infected in human erythrocytes after 72 hrs by [3H]-hypoxanthine incorporation assay; assay type: functional, organism-based
[17] = Dissociation constant, pKa of the compound at pH 1.5; assay type: physicochemical
[18] = Intrinsic clearance in monkey microsomes assessed per mg protein; assay type: ADME, Macaca mulatta, Microsome; conditions: rhesus monkey
Plasmodium falciparum [19] = assay: Antiplasmodial activity against Plasmodium falciparum 3D7 infected in human erythrocytes engrafted in NOD-SCID IL-2Rgamma null mouse assessed as reduction in blood parasitemia administered as single dose via oral gavage […] by flow cytometry; assay type: functional; conditions: 3D7, po
Method in brief: (§4)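 SCID mice engrafted with human erythrocytes, infected with P. falciparum 3D7; single oral dose of 1, 3, 10 or 30 mg·kg-1 given day 3 after infection. Parasitemia measured by flow cytometry, lower limit of quantification 0.01; vehicle group n=3; chloroquine positive control. ED90 and AUC_ED90 are taken as the reduction at day 7 after infection versus vehicle-treated mice.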

Plasmodium falciparum [20] = assay: Antiplasmodial activity against Plasmodium falciparum 3D7 infected in human erythrocytes engrafted in NOD-SCID IL-2Rgamma null mouse assessed as reduction in peripheral blood parasitemia administered as single dose via oral gavage measured on […] by flow cytometry; assay type: functional, organism-based; method in brief: as §4
[21] = Fraction unbound in mouse plasma at 1000 ng/mL by LC-MS analysis; assay type: ADME, cell-free
[22] = Ratio of EC50 for Plasmodium falciparum K1 infected in human erythrocytes to EC50 for Plasmodium falciparum NF54 infected in human erythrocytes; assay type: functional
Plasmodium falciparum [23] = assay: Antiplasmodial activity against Plasmodium falciparum V1/S infected in human erythrocytes after 72 hrs by [3H]-hypoxanthine incorporation assay; assay type: functional, organism-based
[24] = Ratio of EC50 for Plasmodium falciparum FCB infected in human erythrocytes to EC50 for Plasmodium falciparum NF54 infected in human erythrocytes; assay type: functional
[25] = Ratio of EC50 for Plasmodium falciparum TM90C2B infected in human erythrocytes to EC50 for Plasmodium falciparum NF54 infected in human erythrocytes; assay type: functional
Plasmodium falciparum [26] = assay: Antiplasmodial activity against schizont stage of Plasmodium falciparum 3D7A infected in red blood cells assessed as reduction in parasite viability at 3 to 10 times EC50 after 48 hrs by [3H]-hypoxanthine incorporation assay relative to ring stage; assay type: functional
[27] = Intrinsic clearance in human microsomes assessed per mg protein; assay type: ADME, Microsome
[28] = Ratio of EC50 for Plasmodium falciparum HB3 infected in human erythrocytes to EC50 for Plasmodium falciparum NF54 infected in human erythrocytes; assay type: functional
[29] = Intrinsic clearance in mouse microsomes assessed per mg protein; assay type: ADME, Microsome
[30] = Tmax in CD1 mouse at 0.5 mg/kg, po measured for 14 days; assay type: ADME, organism-based; conditions: in vivo; method in brief: as §3
[31] = Half life in CD1 mouse at 0.5 mg/kg, po measured for 14 days; assay type: ADME, organism-based; conditions: in vivo; method in brief: as §3
Plasmodium falciparum [32] = assay: Antiplasmodial activity against Plasmodium falciparum D6 infected in human erythrocytes after 72 hrs by [3H]-hypoxanthine incorporation assay; assay type: functional, organism-based
Plasmodium falciparum [33] = assay: Antiplasmodial activity against Plasmodium falciparum NF54 infected in human erythrocytes after 72 hrs by [3H]-hypoxanthine incorporation assay; assay type: functional, organism-based
[34] = Fraction unbound in dog plasma at 1000 ng/mL by LC-MS analysis; assay type: ADME, cell-free, Canis lupus familiaris
Plasmodium falciparum [35] = assay: Antiplasmodial activity against Plasmodium falciparum HB3 infected in human erythrocytes after 72 hrs by [3H]-hypoxanthine incorporation assay; assay type: functional, organism-based
Plasmodium falciparum [36] = assay: Antiplasmodial activity against Plasmodium falciparum 3D7A infected in red blood cells assessed as log reduction in parasite viability at 3 times EC50 after 48 hrs by [3H]-hypoxanthine incorporation assay; assay type: functional; method in brief: as §2
[37] = Ratio of EC50 for Plasmodium falciparum V1/S infected in human erythrocytes to EC50 for Plasmodium falciparum NF54 infected in human erythrocytes; assay type: functional
Plasmodium falciparum [38] = assay: Antiplasmodial activity against Plasmodium falciparum TM90C2B infected in human erythrocytes after 72 hrs by [3H]-hypoxanthine incorporation assay; assay type: functional, organism-based
[39] = Kinetic solubility of the compound in FeSSIF at pH 5 after 24 hrs by HPLC analysis; assay type: physicochemical; conditions: read-out: Kinetic_solubility
[40] = Apparent permeability of the compound in human Caco2 cells at 20 uM after 4 hrs in presence of human plasma by LC-MS analysis; assay type: ADME, cell-based; conditions: Caco-2
Method in brief: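 Caco-2 permeability measured with human plasma in both donor and acceptor compartments to reduce non-specific binding. Papp corrected for the unbound concentration under these conditions; efflux ratio also reported.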

[41] = Fraction unbound in human plasma at 1000 ng/mL by LC-MS analysis; assay type: ADME, cell-free
[42] = Cmax in NOD-SCID IL-2Rgamma null mouse at 10 mg/kg measured up to 5 days; assay type: ADME, organism-based; set-up: dose 10 mg/kg; conditions: in vivo
Plasmodium falciparum [43] = assay: Ratio of EC90 for Plasmodium falciparum NF54 infected in human erythrocytes to EC50 for Plasmodium falciparum NF54 infected in human erythrocytes; assay type: functional
[44] = Half life in dog at 0.5 mg/kg, po measured for 14 days; assay type: ADME, organism-based, Canis lupus familiaris; conditions: in vivo; method in brief: as §3
Plasmodium falciparum [45] = assay: Antiplasmodial activity against Plasmodium falciparum 7G8 infected in human erythrocytes after 72 hrs by [3H]-hypoxanthine incorporation assay; assay type: functional, organism-based
[46] = Ratio of EC50 for Plasmodium falciparum 7G8 infected in human erythrocytes to EC50 for Plasmodium falciparum NF54 infected in human erythrocytes; assay type: functional
Plasmodium falciparum [47] = assay: Antiplasmodial activity against Plasmodium falciparum 3D7A infected in red blood cells at 2 times EC90; assay type: functional, organism-based
[48] = Stability in human hepatocytes assessed as parent compound remaining after 5 hrs; assay type: ADME, cell-based, Hepatocyte; conditions: read-out: Stability
Method in brief: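 Human hepatocyte incubation extended to 5 h; parent remaining and metabolite formation assessed.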

[49] = Fraction unbound in rat plasma at 1000 ng/mL by LC-MS analysis; assay type: ADME, cell-free
[50] = Lipophilicity, log P of the compound; assay type: physicochemical; conditions: octanol/water
Plasmodium falciparum [51] = assay: Antiplasmodial activity against Plasmodium falciparum FCB infected in human erythrocytes after 72 hrs by [3H]-hypoxanthine incorporation assay; assay type: functional, organism-based
Plasmodium falciparum [52] = assay: Antiplasmodial activity against Plasmodium falciparum K1 infected in human erythrocytes after 72 hrs by [3H]-hypoxanthine incorporation assay; assay type: functional, organism-based
[53] = Ratio of EC50 for Plasmodium falciparum Dd2 infected in human erythrocytes to EC50 for Plasmodium falciparum NF54 infected in human erythrocytes; assay type: functional
[54] = Kinetic solubility of the compound in FaSSIF at pH 6.5 after 24 hrs by HPLC analysis; assay type: physicochemical; conditions: read-out: Kinetic_solubility
[55] = Intrinsic clearance in rat microsomes assessed per mg protein; assay type: ADME, Microsome
[56] = Kinetic solubility of the compound in PBS at pH 7.4 after 24 hrs by HPLC analysis; assay type: physicochemical; conditions: read-out: Kinetic_solubility
Plasmodium falciparum [57] = assay: Antiplasmodial activity against Plasmodium falciparum 3D7 infected in human erythrocytes engrafted in NOD-SCID IL-2Rgamma null mouse assessed as reduction in blood parasitemia at 10 to 30 mg/kg, po administered as single dose via gavage measured on day 4 post treatment by flow cytometry; assay type: functional, organism-based
Method in brief: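 Human-erythrocyte-engrafted SCID mice infected with P. falciparum 3D7 received one oral dose (1, 3, 10 or 30 mg·kg-1) on day 3 post-infection. Parasitemia was followed by flow cytometry, with a quantification limit of 0.01; vehicle controls n=3.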

[58] = Oral bioavailability in rat at 0.5 mg/kg measured for 14 days; assay type: ADME, organism-based; conditions: in vivo

Sequence of Voltage-gated inwardly rectifying potassium channel KCNH2 (Q12809 whole entry): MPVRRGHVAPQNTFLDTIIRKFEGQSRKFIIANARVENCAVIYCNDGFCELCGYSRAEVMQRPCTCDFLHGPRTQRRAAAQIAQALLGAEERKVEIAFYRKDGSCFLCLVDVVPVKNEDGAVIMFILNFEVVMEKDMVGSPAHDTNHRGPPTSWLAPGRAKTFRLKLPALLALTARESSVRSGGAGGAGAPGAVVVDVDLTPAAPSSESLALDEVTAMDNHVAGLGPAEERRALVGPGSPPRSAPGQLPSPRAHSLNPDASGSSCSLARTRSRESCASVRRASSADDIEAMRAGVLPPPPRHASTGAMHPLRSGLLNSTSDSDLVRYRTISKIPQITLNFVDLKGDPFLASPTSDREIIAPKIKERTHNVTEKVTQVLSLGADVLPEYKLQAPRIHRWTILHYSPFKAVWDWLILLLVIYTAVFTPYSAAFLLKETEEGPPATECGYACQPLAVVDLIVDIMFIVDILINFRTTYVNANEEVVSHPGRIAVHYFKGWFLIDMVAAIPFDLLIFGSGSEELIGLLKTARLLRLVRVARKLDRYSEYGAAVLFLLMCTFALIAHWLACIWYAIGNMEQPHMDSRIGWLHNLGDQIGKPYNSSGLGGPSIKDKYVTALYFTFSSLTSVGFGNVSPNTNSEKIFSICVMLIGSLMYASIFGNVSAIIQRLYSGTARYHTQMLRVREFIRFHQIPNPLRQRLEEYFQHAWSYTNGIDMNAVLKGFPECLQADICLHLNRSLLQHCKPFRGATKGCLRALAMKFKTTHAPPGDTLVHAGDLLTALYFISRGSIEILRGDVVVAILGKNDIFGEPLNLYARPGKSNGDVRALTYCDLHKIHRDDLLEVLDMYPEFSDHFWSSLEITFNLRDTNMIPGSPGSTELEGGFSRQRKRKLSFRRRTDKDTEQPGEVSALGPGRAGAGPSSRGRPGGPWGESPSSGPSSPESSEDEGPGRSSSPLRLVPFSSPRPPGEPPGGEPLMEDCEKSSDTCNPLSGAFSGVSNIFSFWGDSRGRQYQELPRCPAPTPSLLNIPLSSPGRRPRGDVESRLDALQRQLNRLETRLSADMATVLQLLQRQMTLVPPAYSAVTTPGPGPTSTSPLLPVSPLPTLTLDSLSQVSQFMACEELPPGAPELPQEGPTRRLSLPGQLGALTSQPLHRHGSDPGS

For `O[C@H]1CNCCC[C@@H]1n1c2ccc(C(F)(F)F)cc2c2cc(C(F)(F)F)ccc21`, the half-life [1] was 160 h, the Vd [2] was 10 L/kg and the efflux ratio at 4 h, 20 µM [3] was 0.8. It also gave a clearance [4] of 0.156 L/h/kg, a bioavailability [5] of 100% and a logD at 1 h [6] of 4.1. The FC (Plasmodium falciparum [7]) was 4.8, the blood plasma ratio [8] was 1.5 and the fraction unbound [9] was less than 0.001. For the same compound, the clearance [10] was 0.179 L/h/kg, the “Ratio EC50” value [11] was 1.4 and the IC50 [12] was 1180 nM. It also gave a microsomal CLint [13] of less than 10 µL/min/mg, a blood plasma ratio [14] of 1.6 and a bioavailability [15] of 97%. For the same compound, the EC50 (Plasmodium falciparum [16]) was 3.2 nM, the pKa [17] was 8.05 and the microsomal CLint [18] was less than 10 µL/min/mg. For the same compound, the ED90 (Plasmodium falciparum [19]) was 3.6 mg/kg, the AUCED90 (Plasmodium falciparum [20]) was 2.2 µg.hr/ml/day and the fraction unbound at 1000 ng/mL [21] was 0.026. The “Ratio EC50” value [22] was 0.3, the EC50 (Plasmodium falciparum [23]) was 1.3 nM and the “Ratio EC50” value [24] was 1.3. For the same compound, the “Ratio EC50” value [25] was 1.2, the “fold change (FC)” value (Plasmodium falciparum [26]) was 2 and the microsomal CLint [27] was less than 10 µL/min/mg. The “Ratio EC50” value [28] was 0.9, the microsomal CLint [29] was less than 10 µL/min/mg and the Tmax [30] was 6 h. The half-life [31] was 86 h, the EC50 (Plasmodium falciparum [32]) was 3.4 nM and the fEC50 (Plasmodium falciparum [33]) was 0.17 nM. The EC50 (Plasmodium falciparum [33]; Plasmodium falciparum, NF54) was 2.4 nM, the fraction unbound at 1000 ng/mL [34] was 0.013 and the EC50 (Plasmodium falciparum [35]) was 2.1 nM. For the same compound, the FC (Plasmodium falciparum [36]) was 4.5, the “Ratio EC50” value [37] was 0.5 and the EC50 (Plasmodium falciparum [38]) was 3 nM. The solubility kinetic at 24 h [39] was 0.0835 mg/mL (≈ 201 µM), the Papp at 4 h, 20 µM [40] was 1200 nm/s and the fraction unbound at 1000 ng/mL [41] was 0.035. The Cmax [42] was 1 µM, the “fold change (FC)” value (Plasmodium falciparum [43]) was 2 and the half-life [44] was 69 h. The EC50 (Plasmodium falciparum [45]) was 0.4 nM, the “Ratio EC50” value [46] was 0.2 and the Activity (Plasmodium falciparum [47]) was “Active”. It also gave a remaining at 5 h [48] of 96%, a fraction unbound at 1000 ng/mL [49] of 0.025 and a logP [50] of 4.6. For the same compound, the EC50 (Plasmodium falciparum [51]) was 3 nM, the EC50 (Plasmodium falciparum [52]) was 0.7 nM and the “Ratio EC50” value [53] was 1.3. It also gave a solubility kinetic at 24 h [54] of 0.01 mg/mL (≈ 24 µM), a microsomal CLint [55] of less than 10 µL/min/mg and a solubility kinetic at 24 h [56] of 0.0015 mg/mL (≈ 3.6 µM). The Activity (Plasmodium falciparum [57]) was “Active” and the bioavailability [58] was 72%.

`C1CCCNCC1` [AZEPANE] showed a pKa [17] of 8.05.

`CCN(CC)CCCC(C)Nc1ccnc2cc(Cl)ccc12` (stereo unspecified) [CHLOROQUINE] gave an ED50 (Plasmodium falciparum [19]) of 2.8 mg/kg.
